Assay results reported in ChEMBL document CHEMBL4251543, “Identification of potent tricyclic prodrug S1P1 receptor modulators” (Medchemcomm, 2017).

Key:
Rattus norvegicus [1] = experiment: Immunosuppressive activity in Lewis rat assessed as reduction in blood lymphocytes count at 2 mg/kg, po after 24 hrs relative to control; assay type: functional; parameters: scale not given: the % may be the effect or the level left
How it was run: (§1)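 Oral dosing in Lewis rats, with PEG300 as vehicle, given as solution or suspension adjusted for free test article if salt forms are used. Blood sampled at several time points. Lymphocytes counted on a hematology analyzer. Result is the reduction in circulating lymphocyte percentage versus the vehicle group at each time, averaged per group (n = 2).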

[2] = Prodrug conversion in Lewis rat blood assessed as formation phosphate metabolite at 2 mg/kg, po after 48 hrs; assay type: ADME, organism-based; conditions: in vivo
[3] = Prodrug conversion in Lewis rat blood assessed as parent compound levels at 2 mg/kg, po after 4 hrs; assay type: ADME, organism-based; conditions: in vivo, read-out: Drug metabolism
[4] = Prodrug conversion in Lewis rat blood assessed as parent compound levels at 2 mg/kg, po after 24 hrs; assay type: ADME, organism-based; conditions: in vivo, read-out: Drug metabolism
[5] = Half life in Lewis rat at 2 mg/kg, po after 72 hrs; assay type: ADME, organism-based; conditions: in vivo
Rattus norvegicus [6] = experiment: Immunosuppressive activity in Lewis rat assessed as reduction in blood lymphocytes count at 2 mg/kg, po after 48 hrs relative to control; assay type: functional; parameters: scale not given: the % may be the effect or the level left; how it was run: as §1
[7] = Prodrug conversion in Lewis rat blood assessed as formation phosphate metabolite at 2 mg/kg, po after 4 hrs; assay type: ADME, organism-based; conditions: in vivo
Rattus norvegicus [8] = experiment: Immunosuppressive activity in Lewis rat assessed as reduction in blood lymphocytes count at 2 mg/kg, po after 4 hrs relative to control; assay type: functional; parameters: scale not given: the % may be the effect or the level left; how it was run: as §1
[9] = Prodrug conversion in Lewis rat blood assessed as parent compound levels at 2 mg/kg, po after 48 hrs; assay type: ADME, organism-based; conditions: in vivo, read-out: Drug metabolism
[10] = Prodrug conversion in Lewis rat blood assessed as formation phosphate metabolite at 2 mg/kg, po after 24 hrs; assay type: ADME, organism-based; conditions: in vivo
[11] = molecular target: Sphingosine 1-phosphate receptor 3 (Homo sapiens, UniProt Q99500); experiment: Agonist activity at human EDG3-Ga15-bla expressed in HEK293T cells after 45 mins by [35S]GTPgammaS binding assay; assay type: functional, cell-based
How it was run: (§2)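 Membranes from S1P1/CHO or EDG3-Ga15-bla HEK293T cells (final protein 3 µg/well) incubated with compound (11-point, 3-fold dilution) and [35S]GTP 0.2 nM final in 20 mM HEPES pH 7.5, 10 mM MgCl2, 150 mM NaCl, 1 mM EGTA, 1 mM DTT, 10 µM GDP, 0.1% fatty acid free BSA, 10 µg/ml saponin, 45 min at room temperature. Filter capture, scintillation counting; EC50 taken at 50% of each compound's Ymax.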

Cardiac muscle cell [12] = experiment: Toxicity in human inducible pluripotent stem cell derived cardiomyocytes assessed as reduction in beating rate at 1 nM after 20 mins by multi-electrode array electrophysiology study; assay type: cell-based; parameters: scale not given: the % may be the effect or the level left; conditions: 0.001 µM
How it was run: (§3)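 hiPSC cardiomyocytes were grown 7 days at 7% CO2 on gelatin, then co-cultured with 10% cardiac fibroblasts for 7 days on laminin-coated 9-well MEA plates until they formed a beating monolayer. After 20-60 min equilibration at 37 °C, compound was added in maintenance medium (DMSO or NaOH vehicle below 0.1% or 30 µM). Field potentials were recorded at 10 kHz from 28 electrodes/well for at least 2 h. Reported as mean change in beating rate versus control, mean ± SD of ≥3 experiments.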

Cardiac muscle cell [13] = experiment: Toxicity in human inducible pluripotent stem cell derived cardiomyocytes assessed as reduction in beating rate at 10 nM after 20 mins by multi-electrode array electrophysiology study; assay type: cell-based; parameters: scale not given: the % may be the effect or the level left; conditions: 0.01 µM; how it was run: as §3
[14] = molecular target: Sphingosine 1-phosphate receptor 1 (Homo sapiens, UniProt P21453); experiment: Agonist activity at human S1P1 receptor expressed in CHO cell membranes after 45 mins by [35S]GTPgammaS binding assay; assay type: functional; how it was run: as §2
Mus musculus [15] = organism: Mus musculus; experiment: Pulmonary toxicity in mouse assessed as increase in BAL protein levels at 60 times ED50; assay type: organism-based; conditions: in vivo
Rattus norvegicus [16] = experiment: Immunosuppressive activity in po dosed Lewis rat assessed as reduction in blood lymphocytes after 24 hrs; assay type: functional; how it was run: as §1
Mus musculus [17] = organism: Mus musculus; experiment: Pulmonary toxicity in mouse assessed as increase in BAL protein levels at 30 times ED50; assay type: organism-based; conditions: in vivo
Mus musculus [18] = organism: Mus musculus; experiment: Pulmonary toxicity in mouse assessed as increase in BAL protein levels up to 10 times ED50; assay type: organism-based; conditions: in vivo
Mus musculus [19] = organism: Mus musculus; experiment: Pulmonary toxicity in mouse assessed as increase in BAL protein levels at 15 times ED50; assay type: organism-based; conditions: in vivo
Mus musculus [20] = organism: Mus musculus; experiment: Pulmonary toxicity in mouse assessed as increase in BAL protein levels at 5 times ED50; assay type: organism-based; conditions: in vivo
Mus musculus [21] = organism: Mus musculus; experiment: Pulmonary toxicity in mouse assessed as increase in BAL protein levels at ED50; assay type: organism-based; conditions: in vivo

Sequence of Sphingosine 1-phosphate receptor 1 (P21453 whole entry): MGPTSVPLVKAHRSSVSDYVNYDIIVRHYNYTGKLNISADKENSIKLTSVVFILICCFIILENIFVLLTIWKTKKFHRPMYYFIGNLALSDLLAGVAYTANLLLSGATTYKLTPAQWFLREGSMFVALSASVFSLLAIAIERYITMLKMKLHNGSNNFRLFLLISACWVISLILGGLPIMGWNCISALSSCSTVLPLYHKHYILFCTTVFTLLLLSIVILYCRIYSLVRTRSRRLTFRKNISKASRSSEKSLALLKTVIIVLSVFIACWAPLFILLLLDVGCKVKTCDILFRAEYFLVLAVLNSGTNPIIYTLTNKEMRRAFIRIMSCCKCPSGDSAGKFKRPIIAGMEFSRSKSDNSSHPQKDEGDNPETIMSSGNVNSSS
Sequence of Sphingosine 1-phosphate receptor 3 (Q99500 whole entry): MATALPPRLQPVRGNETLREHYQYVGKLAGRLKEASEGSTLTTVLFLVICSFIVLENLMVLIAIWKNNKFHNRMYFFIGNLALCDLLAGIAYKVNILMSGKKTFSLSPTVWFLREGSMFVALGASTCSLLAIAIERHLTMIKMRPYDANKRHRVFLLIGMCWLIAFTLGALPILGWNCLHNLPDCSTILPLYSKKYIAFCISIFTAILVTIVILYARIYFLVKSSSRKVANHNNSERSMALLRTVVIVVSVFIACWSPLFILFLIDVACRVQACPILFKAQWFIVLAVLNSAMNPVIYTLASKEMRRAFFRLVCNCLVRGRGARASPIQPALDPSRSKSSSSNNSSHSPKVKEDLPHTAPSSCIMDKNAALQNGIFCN

SMILES	Activity (Rattus norvegicus [1]) [%]	Drug metabolism [2] [nM]	concentration [3] [nM]	concentration [4] [nM]	half-life [5] [h]	Activity (Rattus norvegicus [6]) [%]	Drug metabolism [7] [nM]	Activity (Rattus norvegicus [8]) [%]	concentration [9] [nM]	Drug metabolism [10] [nM]	Emax [14] [%]	also measured
CCCCSc1nc2ccc3cc([C@H]4CC[C@](N)(CO)C4)ccc3c2s1	75	< 5	15	8	6	59	10	69	< 5	8.1		
CCCCCCOc1nc2ccc3cc([C@H]4CC[C@](N)(CO)C4)ccc3c2s1	83	160	81	78	41	86	260	73	41	250		
CCCc1nc2c(s1)-c1ccc([C@H]3CC[C@](N)(CO)C3)cc1CC2	0		110	< 19	< 2		79	41		< 10		
CCCCCc1nc2c(s1)-c1ccc([C@H]3CC[C@](N)(COP(=O)(O)O)C3)cc1CC2											79	EC50 [11]: > 3000 nM; Activity (Cardiac muscle cell [12]): Toxic; Activity (Cardiac muscle cell [13]): Toxic; EC50 [14]: 21 nM
CCCCCOc1nc2ccc3cc([C@H]4CC[C@](N)(CO)C4)ccc3c2s1	80		31	17	35	68		80	8.3			
CCCCc1nc2c(s1)-c1ccc([C@H]3CC[C@](N)(CO)C3)cc1CC2	48	< 5	77	9.4	< 4	12	97	66	< 5	8.2		
CCCCCCOc1nc2c(s1)-c1ccc([C@H]3CC[C@](N)(COP(=O)(O)O)C3)cc1CC2											100	
CCCCOc1nc2ccc3cc([C@H]4CC[C@](N)(CO)C4)ccc3c2s1	77	< 5	28	21	14	59	5.1	65	12	< 5		
CCCCCCc1nc2c(s1)-c1ccc([C@H]3CC[C@](N)(CO)C3)cc1CC2	82	50	110	66	35	74	140	59	< 10	160		
CCCCCc1nc2c(s1)-c1ccc([C@H]3CC[C@](N)(CO)C3)cc1CC2	83	16	100	55	20	56	91	33	25	56		Activity (Mus musculus [15]): Toxic; ED50 (Rattus norvegicus [16]): 0.5 mg/kg; Activity (Mus musculus [17]): Non-Toxic; Activity (Mus musculus [18]): Non-Toxic
CCCc1nc2c(s1)-c1ccc([C@H]3CC[C@](N)(COP(=O)(O)O)C3)cc1CC2											79	
CCCCCCCc1nc2c(s1)-c1ccc([C@H]3CC[C@](N)(COP(=O)(O)O)C3)cc1CC2											98	
CCCCSc1nc2c(s1)-c1ccc([C@H]3CC[C@](N)(CO)C3)cc1CC2	48	< 1	9.1	1.4	< 5	16	15	82	< 1	2.3		ED50 (Rattus norvegicus [16]): 2 mg/kg; Activity (Mus musculus [19]): Toxic; Activity (Mus musculus [20]): Toxic
COc1cccc(-c2nc3c(s2)-c2ccc([C@H]4CC[C@](N)(CO)C4)cc2CC3)c1	63	< 5	97	68	4	30	39	31	< 5	< 5		
CCCCCOc1nc2c(s1)-c1ccc([C@H]3CC[C@](N)(CO)C3)cc1CC2	80	< 5	81	29	21	59	71	67	12	26		
CCCCN(C)c1nc2c(s1)-c1ccc([C@H]3CC[C@](N)(CO)C3)cc1CC2	27		110	18	9	4.4		30	4.1			
CCCCNc1nc2c(s1)-c1ccc([C@H]3CC[C@](N)(CO)C3)cc1CC2	0		33				570	37		190		
CCCCNc1nc2c(s1)-c1ccc([C@H]3CC[C@](N)(COP(=O)(O)O)C3)cc1CC2											49	EC50 [14]: 130 nM
CCCCCCOc1nc2c(s1)-c1ccc([C@H]3CC[C@](N)(CO)C3)cc1CC2	82	< 5	72	31	25	82	62	66	17	< 5		
CCCCOc1nc2c(s1)-c1ccc([C@H]3CC[C@](N)(CO)C3)cc1CC2	68	4	35	7	5	26	34	74	< 5	20		ED50 (Rattus norvegicus [16]): 1 mg/kg; Activity (Mus musculus [21]): Toxic
CCCCOCCOc1nc2c(s1)-c1ccc([C@H]3CC[C@](N)(COP(=O)(O)O)C3)cc1CC2											110	EC50 [11]: 190 nM; EC50 [14]: 1 nM
Cc1ccc(-c2nc3c(s2)-c2ccc([C@H]4CC[C@](N)(CO)C4)cc2CC3)cc1	2.1		48	37	6		12	9.3		19		
CCCCCSc1nc2c(s1)-c1ccc([C@H]3CC[C@](N)(CO)C3)cc1CC2	76	< 5	87	16	5	44	43	72	< 5	10		
CCCCCCCc1nc2c(s1)-c1ccc([C@H]3CC[C@](N)(CO)C3)cc1CC2	77	150	66	110	> 50	80	63	40	43	300		
CCCCSc1nc2c(s1)-c1ccc([C@H]3CC[C@](N)(COP(=O)(O)O)C3)cc1CC2											58	Activity (Cardiac muscle cell [12]): Toxic; Activity (Cardiac muscle cell [13]): Toxic
CCCCOc1nc2c(s1)-c1ccc([C@H]3CC[C@](N)(COP(=O)(O)O)C3)cc1CC2											58	Activity (Cardiac muscle cell [12]): 16%; Activity (Cardiac muscle cell [13]): 36%
